Tested on: MS2 coat protein
Experiment: apparent Kd, MS2 coat protein; higher = weaker binding; RNA-MaP array; FMN 200 µM where present
Summary of the method: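 SNAP-549-labelled MS2 coat protein, doubled from 0.7 or 1.5 nM to 3 µM, was titrated over designs transcribed by stalled E. coli RNA polymerase on Illumina sequencing-chip clusters. Titrations were run without and then with constant ligand in 100 mM Tris-HCl pH 7.5, 80 mM KCl, 4 mM MgCl2, BSA, DTT, yeast tRNA and Tween-20. The apparent Kd is the median of filtered per-cluster fits to green signal normalised to red-channel RNA signal and control-cluster median Fmax.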

[1] = designed as: ON switch for flavin mononucleotide, no ligand
[2] = ligand present: flavin mononucleotide, designed as: ON switch for flavin mononucleotide
[3] = designed as: OFF switch for flavin mononucleotide, no ligand
[4] = ligand present: flavin mononucleotide, designed as: OFF switch for flavin mononucleotide

| Sequence | apparent Kd [1] [nM] | apparent Kd [2] [nM] | apparent Kd [3] [nM] | apparent Kd [4] [nM] |
| --- | --- | --- | --- | --- |
| CUUUUAUAAUAGAAGGUUGACUUUAAGUGGAUCACCCAUGUGUAGGUACAAAGGAUAUGUAGUUACAUGAGGAUCACCCAUGUU | 306 | 201 | – | – |
| GACGCUGACCGAGGAUAUACAAUAAAACAACAAACACCUCGUGUCAGAACAUGAGGAUCACCCAUGUAGAAGGCGGCAGGUCUA | – | – | 48.6 | 127 |
| CUGACAGCGCAGAAGGGAGAUCCUACAUGAGGAUCACCCAUGUGGGCUCUCAGGAUAUGCACGUGUAUGCUGAAAGUAGCAUUG | 17.2 | 7.17 | – | – |
| AGAAACUACGAGAAGGACAAAACCGGUGCCGCAAACAUGAGGAUCACCCAUGUAGGAUAUCGUAGUUUCAGGAUCGUGAGAUCA | – | – | 9.2 | 31.2 |
| UUAAUUAUACAAGGAUAUCUAUUGUUAUGUCGACUUACAUGAGGAUCACCCAUGUUAAUAUAUGAAGAGAAGGUGUAUUUUCAG | 157 | 90 | – | – |
| AAUAUUAAGUAGAAGGUAGAUAUUAUUUUAUUCAUGUUUACAUGAGGAUCACCCAUGUAUAAGUCUAAGGAUAUACAUCGAUAG | – | – | 14.9 | 9.93 |
| AGAAACUACGAGAAGGACAUGAGGAUCACCCAUGUUUCCACUUAGUGGCAUGUAGGAUAUCGUAGUUUCAGGAUCGUGAGAUCA | – | – | 5.58 | 16.6 |
| UUUCCGCGAGGAUAUGCGGGCUGUGCUUUUCAUUUCUUACAACAUGAGGAUCACCCAUGUAGAAGGUGCUUCUU | – | – | 213 | 189 |
| CGUGCAUAUGUAGGAUAUGGUUAUCUAUGUCUAGUUACUAGACAUAGAUAACCAGAAGGACAUGAGGAUCACCCAUGUAGCACG | – | – | 9.7 | 17.4 |
| GCUGUGGCAUGAGGAUAUGGUCACCUUUGGUGACCAGAAGGCAUGUCAAUAGACAUGAGGAUCACCCAUGUAGUUAACACAGCA | 561 | 42.4 | – | – |
| UGGAUGUAGGAGAAGGAGGACUUCAUGAGGAUCACCCAUGUGUUAGGACUUAGGAUAUUUGACGACAUGAGGAUCACCCAUGUG | 63.6 | 58.4 | – | – |
| AACAGCACAGGAUAUACAUGAGGAUCACCCAUGUGAGAAUUAAGUAGAUUGCCACAGAGUAGAAGGGUGCUGGA | – | – | 53.7 | 104 |
| UAAAUUUACAAGAAGGCUAACAUGAGGAUCACCCAUGUUGUACAUGGAUAUAGAGGAUAUUGCUAAUAAUUAUUUAUCAUAAUU | – | – | 24.2 | 19.5 |
| GUAUCAUAUGAGAAGGCGAUCAUGAAACAUGAUCGAGGAUAUCAUGAAAACAUGAGGAUCACCCAUGUAUGGGUAUUAAGGUAC | 65.6 | 41.7 | – | – |
| GAAUUCGCAUGAGGAUAUGCACUCAUUUCAUGUGCAGAAGGUAUAACAUUAGACAUGAGGAUCACCCAUGUAUUGGUCAGUAAC | 15 | 13.4 | – | – |
| UCAAAUGCCGUAGGAUAUAAUGUGCGCCGUCCGUGAGAUGUAAAUUGACAUGAGGAUCACCCAUGUUAGAAGGGCGGCAUCAGC | – | – | 5.88 | 5.92 |
| UAGGACUACGUAGGAUAUUAAAUCAUGUACUACAUGAGGAUCACCCAUGUUAAUUUAACAUCAGCUGAGAAGGACGUGGUAAAU | 120 | 58.5 | – | – |
| AGCUGGAGAGGAUAUACGUAGGUAAAAAAAGUCUGAUAACUACAUGAGGAUCACCCAUGUAGAAGGCUCUGGCA | – | – | 16 | 43.8 |
| GCUCGGCGUCAGAAGGCAGACGCGAAGCGCGUUUGAGGAUAUGACAUGAGGAUCACCCAUGUAGGUGUGCGAAAUUGUAAUCAC | – | – | 301 | 309 |
| CCUCUACAUGAGGAUCACCCAUGUGAGGAUAUCUCGGAACAACCACUUAAGGCACUCCAGAGAAGGCACGUGUA | – | – | 14.9 | 20.9 |
| GCCAACGCAUGAGGAUAUGCUCCCGUUUCGGGAGCAGAAGGCAUGUCAUAAGACAUGAGGAUCACCCAUGUAGUCAAGAUGGCA | 291 | 16.7 | – | – |
| UGCGUACAAGCAGACAUGAGGAUCACCCAUGUGGUCUCAUGCGAGGAUAUCGGGAAGGAGGAUUCCGAGAAGGUGCGGUGAGCC | 157 | 39.6 | – | – |
| UAUAUAUAGGCAGGAUAUACAUGAAUAUAUAUAAUAUAAUAUAAUGUAACAUGAGGAUCACCCAUGUAGAAGGGCCAAUAUAUA | – | – | 30.6 | 59.9 |
| UUAUUGUGAGGAUAUCCAAUAUAUGACAUGAGGAUCACCCAUGUUUCCACUCGUACCUCCGGAGAAGGCACUUAUU | – | – | 32.7 | 29.4 |
| UUAAAAGUGACAUGAGGAUCACCCAUGUGAAUUAGUAGUAGCAGAAGGCACGUGGGAAGACCAAGUGAGGAUAUGUAGCUUUAA | 515 | 44 | – | – |
| ACGCUUUGGGAGAAGGUACUUUAAAAUAUUUCCACAUGAGGAUCACCCAUGUAAGGAUAUCCCAUCGUUAAAUAUUAUACAGCA | – | – | 8.91 | 6.88 |
| UGGUACAUGGGAGGAUAUCCUCAACAUGAGGAUCACCCAUGUAAGAAUUAUAAGCCGAAAGGCAUGGAGAAGGCCCAUGUACCU | 71.6 | 15.3 | – | – |
| UAUUGUUCCUGAGGAUAUCAGUUGUUUGCAUUAUGAGAAGGCAGUACAUGAGGAUCACCCAUGUUGGGAUUUGAUAGAAUGAUA | 185 | 195 | – | – |

| Sequence | apparent Kd [1] [nM] | apparent Kd [2] [nM] | apparent Kd [3] [nM] | apparent Kd [4] [nM] |
| --- | --- | --- | --- | --- |
| CAGUCUACAGGAUAUACAUGAGGAUCACCCAUGUGUAUCAACCUUCUGUAAUCCACAUGUAGAAGGGUAGACUG | – | – | 14.8 | 13.5 |
| AUCAGCUCGUCAGGAUAUACGUCACUGCUUCGGCAGUGUGAAAAGAUCACAUGAGGAUCACCCAUGUAGAAGGGACGAGCUGAU | – | – | 9.15 | 120 |
| UUUUAGGAAGGAUAUACAUUUUUUUUAUUAUCCUCAUUAUUACAUGAGGAUCACCCAUGUAGAAGGUCCAUUUU | – | – | 172 | 137 |
| AAUAAUUAGUAAGGAUAUACUAGCGAUUAGCUUGUAGAAGGUACAGUCUUAUGUAUAACAAAUUAACAUGAGGAUCACCCAUGU | 10.2 | 7.39 | – | – |
| CAGGAUAGAGGAUAUACAUAGAUACAGGUUCAUGUAAUCCUACAUGAGGAUCACCCAUGUAGAAGGCUAUCCUG | – | – | 15 | 43.3 |
| CUAGUUGUCGCAGGAUAUGCCCGCUGGUUGGAGGCAGAAGGGUGACACCAAAUAUUAUACAUGAGGAUCACCCAUGUCGCCAAC | 17.9 | 19.3 | – | – |
| AUAUGAUAGAUAGGAUAUACAGAUAAAUAAUAAGUAGAAGGAUCAAAUGGAAAUUAUACAUGAGGAUCACCCAUGUUUUUGAAU | 29 | 22.4 | – | – |
| UUGGACGUCGUAGGAUAUGUAGGAUAUUCCUACAUGAGGAUCACCCAUGUUGACAUGGAAGAAGGACAGAAGGACGAGGUCCAU | 241 | 4.93 | – | – |
| ACUGGUCGAGGAUAUACAAUCGUGCUUCGGCACGUAAGAUCACAUGAGGAUCACCCAUGUAGAAGGCGACCAGU | – | – | 60.3 | 743 |
| AAUAAUUAGUAAGGAUAUACUAGUGAUUAGCUUGUAGAAGGUACAGUCUUAUGUAUAACAAAUUAACAUGAGGAUCACCCAUGU | 8.8 | 8.1 | – | – |
| UCAUUGAUUGUGAGGAUAUCGAUGUGAUGGAUUGUCGAGAAGGCACAUGAGGAUCACCCAUGUGGGUGUGGGCU | – | – | 864 | 454 |
| CCAUAAAAGAUCCAAAAUUACAACAUGAGGAUCACCCAUGUGCAGGAUAUCGUGCCAGUGAAGUACGAGAAGGGCAGACACUGC | – | – | 450 | 487 |
| GUAGAACAUGAGGAUCACCCAUGUGAAGACGCAUGAGGAUAUAUACGUAAAUAGCAUACGAUAGAAGGCAUGAUAA | 51.8 | 26.8 | – | – |
| ACGCGAUGGGAGAAGGUACUUUAAAAUAUUUCCACAUGAGGAUCACCCAUGUAAGGAUAUCCCAUCGUUAAAUAUUAUACAGCA | – | – | 7.07 | 5.91 |
| AGUUAAUAUCGAGGAUAUCCUCAUAAACAUGAGGAUCACCCAUGUUAACAUGGAGAAGGCGAUAUUAACAGCAUGUUACAUGCA | 268 | 20.2 | – | – |
| UGUUGUAUUACAGGAUAUCUAUUGUUUUUAUUUAGAGAAGGGUAUUCACAUGAGGAUCACCCAUGUAUAUACGAGGAAGUUGUG | 59.4 | 63.2 | – | – |
| GGACAUGAGGAUCACCCAUGUCGAACAUGAGGAUCACCCAUGUAGGAUAUGCUACUCAAAGAGUAGCAGAAGGACAUGUGCCUU | – | – | 53.7 | 51.2 |
| GGAUAGGACAGAGGAUAUACGUGCUAGAGAUACUAGCAAAAUUUCCUCACAUGAGGAUCACCCAUGUAGAAGGCUGUCCUAUCG | – | – | 46 | 954 |
| GGAGCACGCACAGGAUAUCCGGCGGCGCUCGUCGGAGAAGGGUGACAUGAGGAUCACCCAUGUACGUGCAACUCGGUUUGAGAG | 105 | 49.2 | – | – |
| CCCGCGAUGUCAGGAUAUAGUCGGAGGUGCAGACUAGAAGGGACAUGAGGAUCACCCAUGUGCGUAAACAUUUGAAACCCAGGU | – | – | 16.5 | 33.1 |
| GCCAGGCAUGUAGGAUAUCCAUUGCGUCGCGUUGGAGAAGGGCAACACACAUGAGGAUCACCCAUGUGGUCACCCAUGUAGUGU | – | – | 489 | 524 |
| CAGUACUGAGGAUAUACAUGAGGAUCACCCAUGUGUUCCAGCUAGGAAACUAGCAAGAGUAGAAGGCAGUACUG | – | – | 23.7 | 459 |
| GUAGCAUACCGAGGAUAUUCAUACGGGAAACCGACAUGAGGAUCACCCAUGUGGCGAAAGCCUUGGGAGAAGGCGGAAUGCUAC | 691 | 24.8 | – | – |
| CGGGCGAGAGGAUAUACAUGAGGAUCACCCAUGUGUUUCCAGGCGGUAGCUGUCACGUGUAGAAGGUUUUCCGG | – | – | 18.4 | 17.7 |
| AAUAUGUCAUCAGGAUAUCGAGACCGGCGAGUACGAGAAGGGAUGACAUGAGGAUCACCCAUGUGAGACGCGUGAUUUGCAGGU | – | – | 105 | 304 |
| AGUCGGAGCAGAGGAUAUUACAUGAGGAUCACCCAUGUAGGUACCAAUAGCUGGAAACAGCAAUGUAAGAAGGCUGCUCCGACA | – | – | 259 | 281 |
| CCUCCACAUUAGGAUAUCAUCAAACUAUUGUGAUGAGAAGGAAUGACAUGAGGAUCACCCAUGUUAUCGUGAUG | – | – | 20.9 | 18.1 |
